Laboratory results reported in ChEMBL document CHEMBL1158001, “Cytotoxic isoprenylated flavans of Broussonetia kazinoki” (1999).
≈ marks a conversion by molar mass, not a printed value. *1 amine or outer side, *2 acyl side, *3 side chain or, on linkers, in order; H or OH if unused. Where a SMILES comes first, the peptide text is derived from it. Bridges are numbered along the chain shown (N, C = ends). Roman numbers before positions name the chains, in order. [ ]: non-standard residue; d: D form. Actinocin(1to9) = Cc1c2oc3c(C)ccc(C(=O)[*:2])c3nc-2c(C(=O)[*:1])c(N)c1=O; NMeV = CN[C@H](C(=O)O)C(C)C; Sar = CNCC(=O)O

Assays:
T-24 = experiment: Cytotoxicity against human T24 cells after 6 days by MTT assay; type: functional; conditions: T-24, 144 h, read-out: ED50 (the source's name)
Summary of the method: (§1)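 Cells kept in DMEM with 10% FBS, 2 mM L-glutamine, penicillin and streptomycin. 1-3 × 10^3 cells/100 µL, attached 6 h, then fresh medium with a concentration series for 6 days at 37 °C in CO2, plus 10 mM HEPES pH 7.3. MTT (1 mg/mL in PBS) added for 4 h, formazan dissolved in DMSO, A550 read.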

Ca-Ski = experiment: Cytotoxicity against human CaSki cells after 6 days by MTT assay; type: functional; conditions: 144 h, read-out: ED50 (the source's name); summary of the method: as §1
[1] = Cytotoxicity against human PLC/PRF/5 cells after 6 days by MTT assay; type: functional; conditions: PLC-PRF-5, 144 h, read-out: ED50 (the source's name); summary of the method: as §1
HT-3 = experiment: Cytotoxicity against human HT-3 cells after 6 days by MTT assay; type: functional; conditions: for EC50: Homo sapiens, HT-3, 144 h, read-out: ED50 (the source's name); summary of the method: as §1
SiHa = experiment: Cytotoxicity against human SiHa cells after 6 days by MTT assay; type: functional; conditions: for EC50: Homo sapiens, SiHa, 144 h, read-out: ED50 (the source's name); summary of the method: as §1
212 (Mus musculus) = experiment: Cytotoxicity against mouse 212 cells after 6 days by MTT assay; conditions: 144 h, read-out: ED50 (the source's name)

Cc1c2oc3c(C)ccc(C(=O)N[C@@H]4C(=O)N[C@H](C(C)C)C(=O)N5CCC[C@H]5C(=O)N(C)CC(=O)N(C)[C@@H](C(C)C)C(=O)O[C@@H]4C)c3nc-2c(C(=O)N[C@@H]2C(=O)N[C@H](C(C)C)C(=O)N3CCC[C@H]3C(=O)N(C)CC(=O)N(C)[C@@H](C(C)C)C(=O)O[C@@H]2C)c(N)c1=O [DACTINOMYCIN] (I: T[dV]P[Sar][NMeV] / II: T[dV]P[Sar][NMeV]; ester I:1-I:C, II:1-II:C; linker I:N-II:N via Actinocin(1to9))
EC50 (T-24): 0.0015 µg/mL (≈ 0.00119 µM) | EC50 (Ca-Ski): 0.0019 µg/mL (≈ 0.00151 µM) | EC50 [1]: 0.0014 µg/mL (≈ 0.00112 µM) | ED50 (HT-3): 5.6 ×10⁻⁴ ug/ml | ED50 (SiHa): 8.1 ×10⁻⁴ ug/ml

C=CC(C)(C)c1cc2c(cc1O)OC(c1cc(CC=C(C)C)c(O)c(O)c1CC=C(C)C)CC2 (stereo not given) [KAZINOL Q]
EC50 (212 (Mus musculus)): 3.8 µg/mL (≈ 8.21 µM) | EC50 (T-24): 2.3 µg/mL (≈ 4.97 µM) | EC50 [1]: 3.5 µg/mL (≈ 7.57 µM) | EC50 (HT-3): 4.3 µg/mL (≈ 9.29 µM) | EC50 (SiHa): 4.7 µg/mL (≈ 10.2 µM)

Oc1ccc(C2CCc3ccc(O)cc3O2)cc1 (stereo not given)
EC50 (Ca-Ski): 17.4 µg/mL (≈ 71.8 µM) | EC50 (HT-3): 11.6 µg/mL (≈ 47.9 µM) | EC50 (SiHa): 8.9 µg/mL (≈ 36.7 µM)

C=CC(C)(C)c1cc2c(cc1O)OC(c1cc(O)c3c(c1CC=C(C)C)CC(O)C(C)(C)O3)CC2 (stereo not given)
EC50 (Ca-Ski): 8.2 µg/mL (≈ 17.1 µM) | EC50 (HT-3): 9.3 µg/mL (≈ 19.4 µM) | EC50 (SiHa): 9.3 µg/mL (≈ 19.4 µM)

C=CC(C)(C)c1cc(CCCc2cc(O)c3c(c2CC=C(C)C)C=CC(C)(C)O3)c(O)cc1O [KAZINOL K]
EC50 (HT-3): 8.6 µg/mL (≈ 18.6 µM)

C=CC(C)(C)c1cc(CCCc2cc(O)c3c(c2CC=C(C)C)CCC(C)(C)O3)c(O)cc1O [KAZINOL D]
EC50 (212 (Mus musculus)): 7 µg/mL (≈ 15.1 µM) | EC50 [1]: 3.3 µg/mL (≈ 7.1 µM) | EC50 (HT-3): 3.6 µg/mL (≈ 7.75 µM)
